Test results taken from ChEMBL document CHEMBL1126581 (J Med Chem, 1993).
Where a SMILES comes first, the peptide text is derived from it. [ ]: non-standard residue; d: D form. The star is where a group is joined. dHpg = N[C@@H](C(=O)O)c1ccc(O)cc1; dChg = N[C@@H](C(=O)O)C1CCCCC1; dPhg = N[C@@H](C(=O)O)c1ccccc1; Boc = CC(C)(C)OC(=O)*

Experiments:
Prothrombin (Bos taurus) = Prothrombin (Bos taurus) (UniProt P00735); experiment: Inhibitory activity against thrombin
[1] = biological target: Coagulation factor X (Bos taurus) (UniProt P00743); experiment: Inhibitory activity against factor Xa
Coagulation factor X (Bos taurus), sequence (P00743 whole entry, looked up): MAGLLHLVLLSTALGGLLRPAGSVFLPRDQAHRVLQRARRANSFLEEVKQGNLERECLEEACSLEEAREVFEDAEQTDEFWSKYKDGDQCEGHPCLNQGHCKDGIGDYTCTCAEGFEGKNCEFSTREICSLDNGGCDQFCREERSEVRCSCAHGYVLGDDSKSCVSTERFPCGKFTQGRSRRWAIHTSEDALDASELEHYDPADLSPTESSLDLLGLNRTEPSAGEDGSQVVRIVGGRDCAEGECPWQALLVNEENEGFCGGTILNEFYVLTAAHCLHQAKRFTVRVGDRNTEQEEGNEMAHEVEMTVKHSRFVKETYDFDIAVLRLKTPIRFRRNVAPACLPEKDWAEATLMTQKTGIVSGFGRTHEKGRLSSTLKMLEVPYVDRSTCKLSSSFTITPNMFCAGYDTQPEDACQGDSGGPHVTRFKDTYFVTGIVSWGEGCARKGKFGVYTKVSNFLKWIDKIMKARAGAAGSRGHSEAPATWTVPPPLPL

[2] = Selectivity was expressed as the ratio is IC 50 of plasmin / thrombin
How it was run: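 Ratio of plasmin IC50 to thrombin IC50. Amidolytic assays at 25 °C in 0.1 M Tris-HCl (pH 7.4):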

[3] = Selectivity was expressed as the ratio is IC 50 of t-PA / thrombin
How it was run: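 Ratio of t-PA IC50 to thrombin IC50. Amidolytic assays in 0.1 M Tris-HCl (pH 7.4) at 25 °C: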

Serine protease 1 = Serine protease 1 (Homo sapiens, UniProt P07477); experiment: Inhibitory activity against trypsin
Serine protease 1, sequence (P07477 whole entry): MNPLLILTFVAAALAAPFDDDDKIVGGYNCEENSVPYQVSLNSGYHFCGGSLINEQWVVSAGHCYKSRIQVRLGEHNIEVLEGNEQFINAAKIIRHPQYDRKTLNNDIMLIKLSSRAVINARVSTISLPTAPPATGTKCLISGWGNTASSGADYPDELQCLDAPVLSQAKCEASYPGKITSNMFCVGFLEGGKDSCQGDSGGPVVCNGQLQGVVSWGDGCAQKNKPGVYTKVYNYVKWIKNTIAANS
How it was run: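 Trypsin 93 ng/mL hydrolysing Bz-Phe-Val-Arg-pNA 0.125 mg/mL, 0.1 M Tris-HCl pH 7.4, 25 °C. […] Varying peptide concentrations, 5-min preincubation. IC50 is the concentration producing 50% inhibition of activity against a blank control.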

Plasminogen = Plasminogen (Homo sapiens, UniProt P00747); experiment: Inhibitory activity against plasmin
Plasminogen, sequence (P00747 97-580 limits assumed): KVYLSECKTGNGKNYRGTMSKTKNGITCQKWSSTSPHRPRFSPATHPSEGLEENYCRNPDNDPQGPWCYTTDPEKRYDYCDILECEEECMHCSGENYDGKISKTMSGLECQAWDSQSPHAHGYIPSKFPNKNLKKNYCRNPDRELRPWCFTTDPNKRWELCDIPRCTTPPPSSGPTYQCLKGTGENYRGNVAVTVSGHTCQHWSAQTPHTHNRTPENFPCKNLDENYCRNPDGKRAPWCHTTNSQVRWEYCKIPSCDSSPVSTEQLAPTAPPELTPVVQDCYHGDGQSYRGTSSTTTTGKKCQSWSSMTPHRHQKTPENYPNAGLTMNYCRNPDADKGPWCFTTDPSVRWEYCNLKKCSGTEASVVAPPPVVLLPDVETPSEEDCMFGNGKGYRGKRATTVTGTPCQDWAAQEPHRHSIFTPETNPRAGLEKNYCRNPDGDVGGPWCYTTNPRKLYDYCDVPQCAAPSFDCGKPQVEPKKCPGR
Plasminogen, sequence (P00747 581-810 limits assumed): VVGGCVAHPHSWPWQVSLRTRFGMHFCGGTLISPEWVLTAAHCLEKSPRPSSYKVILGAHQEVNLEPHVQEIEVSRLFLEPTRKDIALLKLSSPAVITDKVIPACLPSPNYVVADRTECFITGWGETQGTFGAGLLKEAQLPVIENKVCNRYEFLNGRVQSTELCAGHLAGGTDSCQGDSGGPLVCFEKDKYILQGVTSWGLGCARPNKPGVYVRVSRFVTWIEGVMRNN

IC50 (Prothrombin (Bos taurus)) | IC50 [1] | Selectivity ratio [2] | Selectivity ratio [3] | IC50 (Serine protease 1) | IC50 (Plasminogen) | Structure (SMILES)
16 nM | 260 nM | 6 | 540 | 9.8 nM | 98 nM | CC(C)(C)OC(=O)N[C@@H](C(=O)N1CCC[C@H]1C(=O)N[C@H](C=O)CCCN=C(N)N)c1ccccc1 (Boc-[dPhg]-Pro-Arg-aldehyde)
 |  | 30 | 2300 |  |  | CN[C@@H](C(=O)N1CCC[C@H]1C(=O)N[C@H](C=O)CCCN=C(N)N)c1ccccc1
 |  | 30 | 870 |  |  | CC(C)(C)OC(=O)N[C@@H](C(=O)N1CCC[C@H]1C(=O)NC(C=O)CCCN=C(N)N)c1cccc2ccccc12 (some centres not stated)
 |  | 190 | > 100 |  |  | C[C@H](C(=O)N1CCC[C@H]1C(=O)NC(C=O)CCCN=C(N)N)c1ccccc1 (some centres not stated)
27 nM | 1400 nM | 5 | 560 | 19 nM | 130 nM | CC(C)(C)OC(=O)NC(C(=O)N1CCC[C@H]1C(=O)NC(C=O)CCCN=C(N)N)c1cccc(C(F)(F)F)c1 (some centres not stated)
 |  | 3 |  |  |  | CC(C)(C)OC(=O)N[C@H](C(=O)N1CCC[C@H]1C(=O)NC(C=O)CCCN=C(N)N)c1cccc2ccccc12 (some centres not stated)
12 nM | 81 nM | 7 | 190 | 13 nM | 81 nM | CC(C)(C)OC(=O)N[C@@H](C(=O)N1CCC[C@H]1C(=O)N[C@H](C=O)CCCN=C(N)N)C1CCCCC1 (Boc-[dChg]-Pro-Arg-aldehyde)
73 nM | 190 nM | 2 | 180 | 13 nM | 150 nM | CC(C)(C)OC(=O)N[C@@H](C(=O)N1CCC[C@H]1C(=O)N[C@H](C=O)CCCN=C(N)N)c1ccsc1
45 nM | 1600 nM | 4 | 20 | 14 nM | 190 nM | CC(C)(C)OC(=O)N[C@H](Cc1ccccc1)C(=O)N1CCC[C@H]1C(=O)N[C@H](C=O)CCCN=C(N)N
18 nM | 50 nM | 3 | 670 | 9 nM | 55 nM | CC(C)(C)OC(=O)N[C@@H](C(=O)N1CCC[C@H]1C(=O)NC(C=O)CCCN=C(N)N)c1ccc2ccccc2c1 (some centres not stated)
23 nM | 1400 nM |  |  | 14 nM | 620 nM | CC(C)(C)OC(=O)N[C@@H](C(=O)N1CCC[C@H]1C(=O)NC(C=O)CCCNC(=N)N)c1cccc2ccccc12 (some centres not stated)
55 nM | 210 nM |  |  | 29 nM | 180 nM | CC(C)(C)OC(=O)N[C@H](C(=O)N1CCC[C@H]1C(=O)NC(C=O)CCCNC(=N)N)c1cccc2ccccc12 (some centres not stated)
 |  | 6 | 1100 |  |  | CC(C)(C)OC(=O)NC(C(=O)N1CCC[C@H]1C(=O)NC(C=O)CCCN=C(N)N)c1ccc(Cl)c(Cl)c1 (some centres not stated)
250 nM | 27000 nM | 60 | 3400 |  | 15000 nM | CO[C@H](C(=O)N1CCC[C@H]1C(=O)NC(C=O)CCCN=C(N)N)c1ccccc1 (some centres not stated)
5100 nM | 81000 nM | 8 |  | 890 nM | 41000 nM | C[C@@H](C(=O)N1CCC[C@H]1C(=O)NC(C=O)CCCN=C(N)N)c1ccccc1 (some centres not stated)
28 nM | 69 nM |  |  | 15 nM | 180 nM | CC(C)(C)OC(=O)NC(C(=O)N1CCC[C@H]1C(=O)NC(C=O)CCCNC(=N)N)c1ccc(Cl)c(Cl)c1 (some centres not stated)

More lines, now with the values behind:

Structure (SMILES) | IC50 (Prothrombin (Bos taurus)) | IC50 [1] | Selectivity ratio [2] | Selectivity ratio [3] | IC50 (Serine protease 1) | IC50 (Plasminogen)
NC(N)=NCCC[C@@H](C=O)NC(=O)[C@@H]1CCCN1C(=O)[C@H](N)c1ccccc1 (H-[dPhg]-Pro-Arg-aldehyde) | 18 nM | 1600 nM | 50 | 2200 | 19 nM | 910 nM
C[C@H](C(=O)N1CCC[C@H]1C(=O)NC(C=O)CCCNC(=N)N)c1ccccc1 (some centres not stated) | 94 nM | 31000 nM |  |  | 180 nM | 18000 nM
CC(C)(C)OC(=O)N[C@@H](C(=O)N1CCC[C@H]1C(=O)N[C@H](C=O)CCCN=C(N)N)c1ccc(F)cc1 | 30 nM | 1600 nM | 4 | 600 | 19 nM | 85 nM
CC(C)(C)OC(=O)N[C@@H](C(=O)N1CCC[C@H]1C(=O)N[C@H](C=O)CCCN=C(N)N)c1ccc(O)cc1 (Boc-[dHpg]-Pro-Arg-aldehyde) | 89 nM | 200 nM | 1 | 180 | 17 nM | 94 nM
CC[C@H](C(=O)N1CCC[C@H]1C(=O)NC(C=O)CCCNC(=N)N)c1ccccc1 (some centres not stated) | 130 nM | 33000 nM |  |  | 350 nM | 21000 nM
CC[C@H](C(=O)N1CCC[C@H]1C(=O)NC(C=O)CCCN=C(N)N)c1ccccc1 (some centres not stated) |  |  | 160 | > 800 |  | 
CN[C@@H](C(=O)N1CCC[C@H]1C(=O)N[C@H](C=O)CCCNC(=N)N)c1ccccc1 | 18 nM | 2200 nM |  |  | 18 nM | 490 nM
CC(C)(C)OC(=O)N[C@H](C(=O)N1CCC[C@H]1C(=O)N[C@H](C=O)CCCN=C(N)N)c1ccc(F)cc1 | 85 nM | 6700 nM | 9 | 1100 | 24 nM | 770 nM
N=C(N)NCCC[C@@H](C=O)NC(=O)[C@@H]1CCCN1C(=O)[C@H]1Cc2ccccc2CN1 | 25 nM | 4100 nM |  |  | 19 nM | 
N=C(N)NCCC[C@@H](C=O)NC(=O)[C@@H]1CCCN1C(=O)[C@@H]1NCCc2ccccc21 | 19 nM |  |  |  | 23 nM | 1500 nM
N=C(N)NCCC[C@@H](C=O)NC(=O)[C@@H]1CCCN1C(=O)C1CCc2ccccc2N1 (some centres not stated) | 3100 nM | 12000 nM | 5 | 210 | 570 nM | 15000 nM
